Measurements taken from ChEMBL document CHEMBL2010673, “Structure-activity relationship of pyrrole based S-nitrosoglutathione reductase inhibitors: carboxamide modification” (Bioorg Med Chem Lett, 2012).
pIC50: −log10 of the molar value. One block for each molecule: values may come before it. The source made the active and inactive calls. Unless noted, the rule behind the calls is not given here.

Tests used:
[1] = target: Adenosine receptor A1 (Homo sapiens) (UniProt P30542); assay: Inhibition of adenosine A1 receptor at 10 uM by radioligand displacement assay
Adenosine receptor A1 (Homo sapiens), sequence (P30542 whole entry): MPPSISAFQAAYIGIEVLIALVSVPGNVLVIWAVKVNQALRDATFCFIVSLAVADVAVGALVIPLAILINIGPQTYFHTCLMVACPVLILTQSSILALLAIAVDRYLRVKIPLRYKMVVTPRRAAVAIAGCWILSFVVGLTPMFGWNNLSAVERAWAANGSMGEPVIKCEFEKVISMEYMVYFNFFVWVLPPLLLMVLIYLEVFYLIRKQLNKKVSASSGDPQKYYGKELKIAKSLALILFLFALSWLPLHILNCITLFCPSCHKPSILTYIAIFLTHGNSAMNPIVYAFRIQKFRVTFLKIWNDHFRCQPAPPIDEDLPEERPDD
Procedure, shortened: (§1)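 Off-target radioligand binding panel. Test compound at 10 µM. Each assay had at least 6 control wells, with or without vehicle, for soluble compounds. Values are percent inhibition of radioligand binding. ≥50% inhibition was scored as a positive response.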

[2] = Inhibition of GABA receptor at 10 uM by radioligand displacement assay; procedure, shortened: as §1
[3] = target: Muscarinic acetylcholine receptor M3 (Homo sapiens) (UniProt P20309); assay: Inhibition of M3 receptor at 10 uM by radioligand displacement assay; procedure, shortened: as §1
[4] = target: Endothelin-1 receptor (Homo sapiens) (UniProt P25101); assay: Inhibition of Eta receptor at 10 uM by radioligand displacement assay; procedure, shortened: as §1
[5] = target: Sodium-dependent dopamine transporter (Homo sapiens) (UniProt Q01959); assay: Inhibition of dopamine transporter at 10 uM by radioligand displacement assay
Procedure, shortened: (§2)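 Off-target panel: radioligand binding to each receptor, channel or transporter with test compound at 10 µM; activity reported as percent inhibition of specific binding. At least 6 control wells with or without vehicle per assay. Inhibition of 50% or greater counted as a positive response.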

[6] = target: 5-hydroxytryptamine receptor 3A (Homo sapiens) (UniProt P46098); assay: Inhibition of 5HT3 receptor at 10 uM by radioligand displacement assay; procedure, shortened: as §1
[7] = target: Sodium-dependent noradrenaline transporter (Homo sapiens) (UniProt P23975); assay: Inhibition of norepinephrine […] at 10 uM by radioligand displacement assay; procedure, shortened: as §2
[8] = target: Adenosine receptor A2a (Homo sapiens) (UniProt P29274); assay: Inhibition of adenosine A2a receptor at 10 uM by radioligand displacement assay; procedure, shortened: as §1
[9] = Inhibition of sst receptor at 10 uM by radioligand displacement assay; procedure, shortened: as §2
A549 = assay: Cytotoxicity against human A549 cells after 48 hrs by MTS assay; assay type: cell-based; details: A549, 48 h
[10] = target: 5-hydroxytryptamine receptor 2B (Homo sapiens) (UniProt P41595); assay: Inhibition of 5HT2b receptor at 10 uM by radioligand displacement assay; procedure, shortened: as §1
[11] = target: Substance-K receptor (Homo sapiens) (UniProt P21452); assay: Inhibition of NK2 receptor at 10 uM by radioligand displacement assay; procedure, shortened: as §1
Substance-K receptor (Homo sapiens), sequence (P21452 whole entry): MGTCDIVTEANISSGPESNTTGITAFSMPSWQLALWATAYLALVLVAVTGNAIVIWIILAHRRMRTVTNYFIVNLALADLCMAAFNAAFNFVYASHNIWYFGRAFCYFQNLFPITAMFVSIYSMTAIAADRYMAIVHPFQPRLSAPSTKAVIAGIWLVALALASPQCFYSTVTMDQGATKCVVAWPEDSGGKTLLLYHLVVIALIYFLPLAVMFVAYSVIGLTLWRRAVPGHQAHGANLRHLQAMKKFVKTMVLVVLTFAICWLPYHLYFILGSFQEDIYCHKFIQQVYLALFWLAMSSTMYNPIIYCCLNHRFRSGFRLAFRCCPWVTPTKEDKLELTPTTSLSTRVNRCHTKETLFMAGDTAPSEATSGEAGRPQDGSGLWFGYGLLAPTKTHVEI

[12] = target: D(2) dopamine receptor (Homo sapiens) (UniProt P14416); assay: Inhibition of D2S receptor at 10 uM by radioligand displacement assay; procedure, shortened: as §1
D(2) dopamine receptor (Homo sapiens), sequence (P14416 whole entry): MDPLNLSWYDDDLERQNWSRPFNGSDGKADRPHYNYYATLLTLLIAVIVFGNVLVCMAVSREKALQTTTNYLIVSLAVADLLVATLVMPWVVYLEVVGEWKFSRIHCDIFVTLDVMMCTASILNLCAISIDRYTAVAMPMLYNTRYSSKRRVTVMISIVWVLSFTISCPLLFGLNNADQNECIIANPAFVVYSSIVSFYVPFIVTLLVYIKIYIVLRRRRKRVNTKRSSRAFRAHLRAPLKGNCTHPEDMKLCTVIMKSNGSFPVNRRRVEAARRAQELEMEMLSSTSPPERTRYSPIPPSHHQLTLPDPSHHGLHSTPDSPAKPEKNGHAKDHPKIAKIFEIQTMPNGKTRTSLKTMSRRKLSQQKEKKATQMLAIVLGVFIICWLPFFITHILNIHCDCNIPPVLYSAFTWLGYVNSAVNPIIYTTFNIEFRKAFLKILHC

[13] = target: Mu-type opioid receptor (Homo sapiens) (UniProt P35372); assay: Inhibition of Mu opioid receptor at 10 uM by radioligand displacement assay; procedure, shortened: as §1
[14] = target: Neurotensin receptor type 1 (Homo sapiens) (UniProt P30989); assay: Inhibition of NTS1 receptor at 10 uM by radioligand displacement assay; procedure, shortened: as §1
Neurotensin receptor type 1 (Homo sapiens), sequence (P30989 whole entry): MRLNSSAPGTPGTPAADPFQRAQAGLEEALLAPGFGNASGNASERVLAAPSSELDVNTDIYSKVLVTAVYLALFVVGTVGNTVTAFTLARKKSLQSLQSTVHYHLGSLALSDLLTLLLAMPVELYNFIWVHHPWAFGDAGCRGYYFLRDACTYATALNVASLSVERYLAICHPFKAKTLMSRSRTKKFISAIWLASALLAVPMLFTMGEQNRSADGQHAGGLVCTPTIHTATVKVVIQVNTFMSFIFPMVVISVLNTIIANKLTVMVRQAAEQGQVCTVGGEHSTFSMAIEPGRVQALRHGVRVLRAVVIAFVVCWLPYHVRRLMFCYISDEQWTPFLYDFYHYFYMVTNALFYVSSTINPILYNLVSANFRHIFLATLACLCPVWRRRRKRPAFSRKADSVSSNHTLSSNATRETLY

[15] = target: Melanocortin receptor 4 (Homo sapiens) (UniProt P32245); assay: Inhibition of MC4 receptor at 10 uM by radioligand displacement assay; procedure, shortened: as §1
[16] = Inhibition of alpha2 adrenergic receptor at 10 uM by radioligand displacement assay; procedure, shortened: as §2
[17] = target: Adenosine receptor A3 (Homo sapiens) (UniProt P0DMS8); assay: Inhibition of adenosine A3 receptor at 10 uM by radioligand displacement assay; procedure, shortened: as §2
[18] = target: 5-hydroxytryptamine receptor 5A (Homo sapiens) (UniProt P47898); assay: Inhibition of 5HT5A receptor at 10 uM by radioligand displacement assay; procedure, shortened: as §1
[19] = target: 5-hydroxytryptamine receptor 6 (Homo sapiens) (UniProt P50406); assay: Inhibition of 5HT6 receptor at 10 uM by radioligand displacement assay; procedure, shortened: as §1
[20] = target: Neuropeptide Y receptor type 1 (Homo sapiens) (UniProt P25929); assay: Inhibition of Y1 receptor at 10 uM by radioligand displacement assay; procedure, shortened: as §1
[21] = target: Histamine H1 receptor (Homo sapiens) (UniProt P35367); assay: Inhibition of H1 receptor at 10 uM by radioligand displacement assay; procedure, shortened: as §1
Histamine H1 receptor (Homo sapiens), sequence (P35367 whole entry): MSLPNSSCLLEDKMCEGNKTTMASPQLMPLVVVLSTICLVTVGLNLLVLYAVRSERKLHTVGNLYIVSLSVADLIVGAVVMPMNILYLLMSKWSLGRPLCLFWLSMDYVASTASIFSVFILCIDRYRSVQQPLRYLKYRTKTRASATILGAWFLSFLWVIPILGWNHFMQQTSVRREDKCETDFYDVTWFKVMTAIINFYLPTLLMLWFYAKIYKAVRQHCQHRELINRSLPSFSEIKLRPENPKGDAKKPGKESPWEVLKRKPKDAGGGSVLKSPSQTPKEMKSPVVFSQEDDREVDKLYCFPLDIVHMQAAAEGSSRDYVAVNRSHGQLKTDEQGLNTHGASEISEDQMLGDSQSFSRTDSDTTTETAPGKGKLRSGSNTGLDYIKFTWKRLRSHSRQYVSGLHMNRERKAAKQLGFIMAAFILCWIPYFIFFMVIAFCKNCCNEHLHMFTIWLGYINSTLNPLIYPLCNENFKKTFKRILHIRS

[22] = Inhibition of L-type calcium channel at 10 uM by radioligand displacement assay; procedure, shortened: as §1
[23] = target: Beta-2 adrenergic receptor (Homo sapiens) (UniProt P07550); assay: Inhibition of Beta2 adrenergic receptor at 10 uM by radioligand displacement assay; procedure, shortened: as §1
[24] = target: 5-hydroxytryptamine receptor 2A (Homo sapiens) (UniProt P28223); assay: Inhibition of 5HT2A receptor at 10 uM by radioligand displacement assay; procedure, shortened: as §1
5-hydroxytryptamine receptor 2A (Homo sapiens), sequence (P28223 whole entry): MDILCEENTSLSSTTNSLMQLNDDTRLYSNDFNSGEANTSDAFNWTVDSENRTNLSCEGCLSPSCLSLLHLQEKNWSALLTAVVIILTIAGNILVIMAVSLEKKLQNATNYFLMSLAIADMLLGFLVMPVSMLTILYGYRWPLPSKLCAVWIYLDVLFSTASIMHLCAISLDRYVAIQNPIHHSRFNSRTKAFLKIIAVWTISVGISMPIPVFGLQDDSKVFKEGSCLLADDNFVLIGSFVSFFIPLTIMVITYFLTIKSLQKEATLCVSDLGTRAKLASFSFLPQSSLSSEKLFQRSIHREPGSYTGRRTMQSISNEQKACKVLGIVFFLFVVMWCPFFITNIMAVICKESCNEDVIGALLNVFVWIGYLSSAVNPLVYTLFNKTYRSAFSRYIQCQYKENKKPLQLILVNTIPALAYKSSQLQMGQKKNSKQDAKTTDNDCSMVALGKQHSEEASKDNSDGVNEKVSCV

[25] = target: Translocator protein (Homo sapiens) (UniProt P30536); assay: Inhibition of Benzodiazepine receptor at 10 uM by radioligand displacement assay; procedure, shortened: as §1
Translocator protein (Homo sapiens), sequence (P30536 whole entry): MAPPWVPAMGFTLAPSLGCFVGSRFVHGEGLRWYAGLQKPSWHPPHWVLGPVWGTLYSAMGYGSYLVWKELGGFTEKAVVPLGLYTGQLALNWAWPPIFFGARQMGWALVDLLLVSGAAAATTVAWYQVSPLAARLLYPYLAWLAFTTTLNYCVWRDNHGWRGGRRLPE

[26] = target: Kappa-type opioid receptor (Homo sapiens) (UniProt P41145); assay: Inhibition of Kappa opioid receptor at 10 uM by radioligand displacement assay; procedure, shortened: as §1
Kappa-type opioid receptor (Homo sapiens), sequence (P41145 whole entry): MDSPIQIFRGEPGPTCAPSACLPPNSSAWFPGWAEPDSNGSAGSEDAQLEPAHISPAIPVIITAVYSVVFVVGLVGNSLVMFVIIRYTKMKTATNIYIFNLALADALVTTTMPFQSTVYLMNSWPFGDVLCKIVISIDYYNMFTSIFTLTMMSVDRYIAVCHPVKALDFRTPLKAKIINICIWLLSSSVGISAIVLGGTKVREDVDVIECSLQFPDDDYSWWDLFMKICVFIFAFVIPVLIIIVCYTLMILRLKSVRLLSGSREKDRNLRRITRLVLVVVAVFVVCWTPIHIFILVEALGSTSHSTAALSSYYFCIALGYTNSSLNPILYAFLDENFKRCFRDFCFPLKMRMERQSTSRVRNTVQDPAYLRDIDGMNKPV

[27] = target: Nociceptin receptor (Homo sapiens) (UniProt P41146); assay: Inhibition of NOP receptor at 10 uM by radioligand displacement assay; procedure, shortened: as §1
[28] = target: Muscarinic acetylcholine receptor M1 (Homo sapiens) (UniProt P11229); assay: Inhibition of M1 receptor at 10 uM by radioligand displacement assay; procedure, shortened: as §1
[29] = Inhibition of delta2 opioid receptor at 10 uM by radioligand displacement assay; procedure, shortened: as §2
[30] = target: Type-1 angiotensin II receptor (Homo sapiens) (UniProt P30556); assay: Inhibition of AT1 receptor at 10 uM by radioligand displacement assay; procedure, shortened: as §1
[31] = target: Sodium-dependent serotonin transporter (Homo sapiens) (UniProt P31645); assay: Inhibition of 5HT transporter at 10 uM by radioligand displacement assay; procedure, shortened: as §1
[32] = target: C-C chemokine receptor type 1 (Homo sapiens) (UniProt P32246); assay: Inhibition of CCR1 receptor at 10 uM by radioligand displacement assay; procedure, shortened: as §1
[33] = target: Neuropeptide Y receptor type 2 (Homo sapiens) (UniProt P49146); assay: Inhibition of Y2 receptor at 10 uM by radioligand displacement assay; procedure, shortened: as §1
[34] = Inhibition of Sodium channel at 10 uM by radioligand displacement assay; procedure, shortened: as §1
[35] = target: Galanin receptor type 2 (Homo sapiens) (UniProt O43603); assay: Inhibition of GAL2 receptor at 10 uM by radioligand displacement assay; procedure, shortened: as §1
[36] = Inhibition of MT1 receptor at 10 uM by radioligand displacement assay; procedure, shortened: as §1
[37] = target: B2 bradykinin receptor (Homo sapiens) (UniProt P30411); assay: Inhibition of B2 receptor at 10 uM by radioligand displacement assay; procedure, shortened: as §1
[38] = Inhibition of Kv channel at 10 uM by radioligand displacement assay; procedure, shortened: as §1
[39] = target: 5-hydroxytryptamine receptor 7 (Homo sapiens) (UniProt P34969); assay: Inhibition of 5HT7 receptor at 10 uM by radioligand displacement assay; procedure, shortened: as §1
5-hydroxytryptamine receptor 7 (Homo sapiens), sequence (P34969 whole entry): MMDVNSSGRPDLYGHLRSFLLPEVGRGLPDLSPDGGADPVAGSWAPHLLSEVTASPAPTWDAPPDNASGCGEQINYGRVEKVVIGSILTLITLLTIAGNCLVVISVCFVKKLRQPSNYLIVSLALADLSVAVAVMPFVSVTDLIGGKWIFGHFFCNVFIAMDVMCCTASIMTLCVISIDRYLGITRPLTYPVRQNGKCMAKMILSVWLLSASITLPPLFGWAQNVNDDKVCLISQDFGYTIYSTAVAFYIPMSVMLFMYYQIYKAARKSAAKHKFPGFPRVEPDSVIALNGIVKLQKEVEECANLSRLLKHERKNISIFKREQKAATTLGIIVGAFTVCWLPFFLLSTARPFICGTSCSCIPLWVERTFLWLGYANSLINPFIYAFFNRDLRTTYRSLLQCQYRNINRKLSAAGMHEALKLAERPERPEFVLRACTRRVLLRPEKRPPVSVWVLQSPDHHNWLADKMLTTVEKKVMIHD

[40] = target: Vasopressin V1a receptor (Homo sapiens) (UniProt P37288); assay: Inhibition of V1a receptor at 10 uM by radioligand displacement assay; procedure, shortened: as §1
Vasopressin V1a receptor (Homo sapiens), sequence (P37288 whole entry, looked up): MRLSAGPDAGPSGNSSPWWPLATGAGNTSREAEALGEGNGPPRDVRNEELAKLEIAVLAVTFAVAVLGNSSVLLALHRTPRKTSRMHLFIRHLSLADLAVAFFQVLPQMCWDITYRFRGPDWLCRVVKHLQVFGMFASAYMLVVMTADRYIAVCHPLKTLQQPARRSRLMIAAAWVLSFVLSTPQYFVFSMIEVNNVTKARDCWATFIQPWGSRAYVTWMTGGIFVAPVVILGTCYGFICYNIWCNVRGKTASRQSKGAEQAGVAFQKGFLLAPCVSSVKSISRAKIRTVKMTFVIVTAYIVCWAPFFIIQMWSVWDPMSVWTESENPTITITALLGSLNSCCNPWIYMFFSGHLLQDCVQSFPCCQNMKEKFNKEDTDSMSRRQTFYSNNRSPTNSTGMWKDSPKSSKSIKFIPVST

[41] = target: Cholecystokinin receptor type A (Homo sapiens) (UniProt P32238); assay: Inhibition of CCK1 receptor at 10 uM by radioligand displacement assay; procedure, shortened: as §1
Cholecystokinin receptor type A (Homo sapiens), sequence (P32238 whole entry): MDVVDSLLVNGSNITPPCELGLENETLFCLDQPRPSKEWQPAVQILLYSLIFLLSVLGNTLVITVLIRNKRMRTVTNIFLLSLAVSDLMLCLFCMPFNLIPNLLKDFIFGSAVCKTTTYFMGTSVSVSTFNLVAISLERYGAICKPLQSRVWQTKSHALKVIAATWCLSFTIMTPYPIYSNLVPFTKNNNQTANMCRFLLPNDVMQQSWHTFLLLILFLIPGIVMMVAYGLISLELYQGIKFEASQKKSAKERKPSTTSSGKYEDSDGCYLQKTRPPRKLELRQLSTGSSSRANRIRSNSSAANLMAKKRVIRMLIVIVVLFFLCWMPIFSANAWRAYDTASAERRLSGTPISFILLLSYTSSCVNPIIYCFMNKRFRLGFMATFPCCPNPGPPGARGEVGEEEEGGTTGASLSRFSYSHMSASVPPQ

[42] = target: Neuromedin-K receptor (Homo sapiens) (UniProt P29371); assay: Inhibition of NK3 receptor at 10 uM by radioligand displacement assay; procedure, shortened: as §1
Neuromedin-K receptor (Homo sapiens), sequence (P29371 whole entry): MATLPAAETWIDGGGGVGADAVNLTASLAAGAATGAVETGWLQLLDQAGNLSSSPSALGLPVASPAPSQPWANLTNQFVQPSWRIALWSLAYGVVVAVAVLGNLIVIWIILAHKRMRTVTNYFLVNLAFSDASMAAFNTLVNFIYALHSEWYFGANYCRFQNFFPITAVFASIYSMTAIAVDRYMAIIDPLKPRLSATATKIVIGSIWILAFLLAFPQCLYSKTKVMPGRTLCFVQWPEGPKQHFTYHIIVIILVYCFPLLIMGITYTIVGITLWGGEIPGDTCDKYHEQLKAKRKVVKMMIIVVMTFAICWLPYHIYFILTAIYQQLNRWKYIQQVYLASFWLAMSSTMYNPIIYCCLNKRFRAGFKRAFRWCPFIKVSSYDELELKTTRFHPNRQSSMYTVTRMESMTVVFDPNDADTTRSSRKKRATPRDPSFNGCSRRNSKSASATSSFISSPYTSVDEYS

inhibition [1]: inactive
inhibition [2]: inactive
inhibition [3]: inactive
inhibition [4]: inactive
inhibition [5]: inactive
inhibition [6]: inactive
inhibition [7]: inactive
inhibition [8]: inactive
inhibition [9]: inactive
inhibition [10]: inactive
inhibition [11]: inactive
inhibition [12]: inactive
inhibition [13]: inactive
inhibition [14]: inactive
inhibition [15]: inactive
inhibition [16]: inactive
inhibition [17]: inactive
inhibition [18]: inactive
inhibition [19]: inactive
inhibition [20]: inactive
inhibition [21]: inactive
inhibition [22]: inactive
inhibition [23]: inactive
inhibition [24]: inactive
inhibition [25]: inactive
inhibition [26]: inactive
inhibition [27]: inactive
inhibition [28]: inactive
inhibition [29]: inactive
inhibition [30]: inactive
inhibition [31]: inactive
inhibition [32]: inactive
inhibition [33]: inactive
inhibition [34]: inactive
inhibition [35]: inactive
inhibition [36]: inactive
inhibition [37]: inactive
inhibition [38]: inactive
inhibition [39]: inactive
inhibition [40]: inactive
inhibition [41]: inactive
inhibition [42]: inactive
Structure (SMILES): Cc1cc(NS(C)(=O)=O)ccc1-n1c(CCC(=O)O)ccc1-c1ccc(-n2ccnc2)cc1
pIC50 (A549): < 3.82

inhibition [1]: inactive
inhibition [2]: inactive
inhibition [3]: inactive
inhibition [4]: inactive
inhibition [5]: inactive
inhibition [6]: inactive
inhibition [7]: inactive
inhibition [8]: inactive
inhibition [9]: inactive
inhibition [10]: inactive
inhibition [11]: inactive
inhibition [12]: inactive
inhibition [13]: inactive
inhibition [14]: inactive
inhibition [15]: inactive
inhibition [16]: inactive
inhibition [17]: inactive
inhibition [18]: inactive
inhibition [19]: inactive
inhibition [20]: inactive
inhibition [21]: inactive
inhibition [22]: inactive
inhibition [23]: inactive
inhibition [24]: inactive
inhibition [25]: inactive
inhibition [26]: inactive
inhibition [27]: inactive
inhibition [28]: inactive
inhibition [29]: inactive
inhibition [30]: inactive
inhibition [31]: inactive
inhibition [32]: inactive
inhibition [33]: inactive
inhibition [34]: inactive
inhibition [35]: inactive
inhibition [36]: inactive
inhibition [37]: inactive
inhibition [38]: inactive
inhibition [39]: inactive
inhibition [40]: inactive
inhibition [41]: inactive
inhibition [42]: inactive
Structure (SMILES): Cc1cc(NS(C)(=O)=O)ccc1-n1c(CCC(=O)O)ccc1-c1ccc(-n2ccnc2C)s1
pIC50 (A549): < 3.82
